In BindingDB's records for doi:10.1021/jm015578d (Sapienza University of Rome, 2002):

Molecular target: T1, Amine oxidase [flavin-containing] A (Bos taurus, UniProt P21398)
T1 sequence (P21398 whole entry): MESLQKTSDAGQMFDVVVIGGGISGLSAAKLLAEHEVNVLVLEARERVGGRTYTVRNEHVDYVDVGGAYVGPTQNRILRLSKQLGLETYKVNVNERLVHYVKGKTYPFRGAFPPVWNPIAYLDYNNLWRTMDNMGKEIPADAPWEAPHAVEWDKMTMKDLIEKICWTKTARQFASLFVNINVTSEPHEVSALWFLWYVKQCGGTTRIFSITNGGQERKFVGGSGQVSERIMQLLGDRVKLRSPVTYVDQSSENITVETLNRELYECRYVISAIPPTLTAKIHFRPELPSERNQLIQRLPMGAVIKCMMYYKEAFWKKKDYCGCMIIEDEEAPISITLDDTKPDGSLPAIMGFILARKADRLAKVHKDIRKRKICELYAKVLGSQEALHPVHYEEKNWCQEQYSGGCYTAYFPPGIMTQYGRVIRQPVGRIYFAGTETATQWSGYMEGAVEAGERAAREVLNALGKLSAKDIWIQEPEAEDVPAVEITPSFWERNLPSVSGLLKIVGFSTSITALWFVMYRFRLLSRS
Assay: Inhibition of bovine brain mitochondrial Monoamine oxidase A (MAO-A) compared to toloxatone
How it was run: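 Bovine brain mitochondria were isolated by the Basford method. To isolate MAO-A, fractions were preincubated 30 min at 38 °C with 1 μM L-deprenyl. Inhibitors in DMSO were preincubated 30 min, then kynuramine substrate was added, with 30 min further incubation. Product was read fluorimetrically and Ki values derived.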

Ki: 270 nM
Compound: O=C1O[C@@H](CO)CN1n1cccc1
